“And” between values parts separate entries of the source, which are not always exact repeats. Equal entries are not always repeated.
System: U2OS
Test: Multiplex assay against U2OS
Format: toxicity, cell-based
Settings: human
In short: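 Cells stained live at seeding with Hoechst33342, BioTracker Green Microtubule Cytoskeleton Dye, MitoTracker Red and Annexin V Alexa Fluor 680 were imaged on a CQ1 microscope at 37°C and 5% CO2 after compound addition. Their classification by CellPathfinder machine-learning gating ran from Hoechst high-intensity objects versus normal cells, to healthy, pyknosed or fragmented nuclei among normal cells, to mitotic or apoptotic among pyknosed cells. Tubulin, mitochondrial-mass and membrane-permeability phenotypes are per cents of healthy-nucleus cells.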

[1] = 12 h, 1 µM, compound concentration 1 uM
[2] = 12 h, 10 µM, compound concentration 10 uM
[3] = 24 h, 1 µM, compound concentration 1 uM
[4] = 24 h, 10 µM, compound concentration 10 uM
[5] = 48 h, 1 µM, compound concentration 1 uM
[6] = 48 h, 10 µM, compound concentration 10 uM

## COc1cc2nc(N3CCN(C(=O)COc4c(OC)cccc4C(C)C)CC3)nc(N)c2cc1OC.Cl.Cl
[1]
  Population Apoptotic (%): 67% and 33%
  Population Fragmented Nuclei (%): 21% and 10%
  Population Healthy Nuclei (%): 66% and 84%
  Population Hoechst High Intensity Objects (%): 3% and 2%
  Population Membrane Permeable-Phenotype (%): 10%
  Population Mitochondria Different-Phenotype (%): 5% and 6%
  Population Mitotic Cells (%): 32% and 66%
  Population Normal (%): 96% and 97%
  Population Pyknosed Nuclei (%): 11% and 4%
  Population Tubulin-Different-Phenotype (%): 6%
  Total Cell Count: 256 and 136
[2]
  Population Apoptotic (%): 55% and 66%
  Population Fragmented Nuclei (%): 30% and 19%
  Population Healthy Nuclei (%): 43% and 48%
  Population Hoechst High Intensity Objects (%): 3% and 0%
  Population Membrane Permeable-Phenotype (%): 60% and 54%
  Population Mitochondria Different-Phenotype (%): 55% and 65%
  Population Mitotic Cells (%): 44% and 33%
  Population Normal (%): 96% and 99%
  Population Pyknosed Nuclei (%): 25% and 32%
  Population Tubulin-Different-Phenotype (%): 75% and 68%
  Total Cell Count: 233 and 151
[3]
  Population Apoptotic (%): 84% and 80%
  Population Fragmented Nuclei (%): 21% and 15%
  Population Healthy Nuclei (%): 67% and 77%
  Population Hoechst High Intensity Objects (%): 3% and 0%
  Population Membrane Permeable-Phenotype (%): 6% and 10%
  Population Mitochondria Different-Phenotype (%): 8% and 7%
  Population Mitotic Cells (%): 15% and 20%
  Population Normal (%): 96% and 99%
  Population Pyknosed Nuclei (%): 11% and 6%
  Population Tubulin-Different-Phenotype (%): 4% and 5%
  Total Cell Count: 297 and 154
[4]
  Population Apoptotic (%): 76% and 87%
  Population Fragmented Nuclei (%): 30% and 20%
  Population Healthy Nuclei (%): 36% and 40%
  Population Hoechst High Intensity Objects (%): 9% and 12%
  Population Membrane Permeable-Phenotype (%): 40% and 49%
  Population Mitochondria Different-Phenotype (%): 49% and 50%
  Population Mitotic Cells (%): 24% and 12%
  Population Normal (%): 90% and 87%
  Population Pyknosed Nuclei (%): 33% and 39%
  Population Tubulin-Different-Phenotype (%): 50% and 60%
  Total Cell Count: 246 and 185
[5]
  Population Apoptotic (%): 83% and 75%
  Population Fragmented Nuclei (%): 20% and 16%
  Population Healthy Nuclei (%): 70% and 72%
  Population Hoechst High Intensity Objects (%): 2% and 3%
  Population Membrane Permeable-Phenotype (%): 6% and 7%
  Population Mitochondria Different-Phenotype (%): 6%
  Population Mitotic Cells (%): 16% and 25%
  Population Normal (%): 97% and 96%
  Population Pyknosed Nuclei (%): 8% and 11%
  Population Tubulin-Different-Phenotype (%): 4% and 6%
  Total Cell Count: 441 and 225
[6]
  Population Apoptotic (%): 88% and 93%
  Population Fragmented Nuclei (%): 40% and 24%
  Population Healthy Nuclei (%): 21% and 23%
  Population Hoechst High Intensity Objects (%): 31% and 32%
  Population Membrane Permeable-Phenotype (%): 13% and 27%
  Population Mitochondria Different-Phenotype (%): 30% and 10%
  Population Mitotic Cells (%): 11% and 6%
  Population Normal (%): 68% and 67%
  Population Pyknosed Nuclei (%): 38% and 51%
  Population Tubulin-Different-Phenotype (%): 13% and 24%
  Total Cell Count: 296 and 180

## CCCCCC(O)/C=C/[C@H]1C(=O)CC(O)C1C/C=C\CCCC(=O)O (stereo partly specified)
[1]
  Population Apoptotic (%): 60% and 88%
  Population Fragmented Nuclei (%): 28% and 15%
  Population Healthy Nuclei (%): 59% and 76%
  Population Hoechst High Intensity Objects (%): 1% and 0%
  Population Membrane Permeable-Phenotype (%): 5% and 8%
  Population Mitochondria Different-Phenotype (%): 4% and 6%
  Population Normal (%): 98% and 99%
  Population Pyknosed Nuclei (%): 12% and 8%
  Population Tubulin-Different-Phenotype (%): 4% and 8%
  Total Cell Count: 203 and 113
[2]
  Population Apoptotic (%): 71% and 66%
  Population Fragmented Nuclei (%): 23% and 16%
  Population Healthy Nuclei (%): 69% and 73%
  Population Hoechst High Intensity Objects (%): 2%
  Population Membrane Permeable-Phenotype (%): 8% and 10%
  Population Mitochondria Different-Phenotype (%): 3% and 2%
  Population Mitotic Cells (%): 28% and 33%
  Population Normal (%): 97%
  Population Pyknosed Nuclei (%): 7% and 9%
  Population Tubulin-Different-Phenotype (%): 5% and 4%
  Total Cell Count: 190 and 94
[3]
  Population Apoptotic (%): 86% and 90%
  Population Fragmented Nuclei (%): 27% and 16%
  Population Healthy Nuclei (%): 63% and 74%
  Population Hoechst High Intensity Objects (%): 2% and 0%
  Population Membrane Permeable-Phenotype (%): 3% and 5%
  Population Mitochondria Different-Phenotype (%): 0% and 7%
  Population Mitotic Cells (%): 13% and 9%
  Population Normal (%): 98% and 99%
  Population Pyknosed Nuclei (%): 8%
  Population Tubulin-Different-Phenotype (%): 1% and 4%
  Total Cell Count: 250 and 131
[4]
  Population Apoptotic (%): 100% and 90%
  Population Fragmented Nuclei (%): 23% and 16%
  Population Healthy Nuclei (%): 66% and 74%
  Population Hoechst High Intensity Objects (%): 1% and 2%
  Population Membrane Permeable-Phenotype (%): 6% and 5%
  Population Mitochondria Different-Phenotype (%): 4% and 1%
  Population Mitotic Cells (%): 0% and 10%
  Population Normal (%): 98% and 97%
  Population Pyknosed Nuclei (%): 9% and 8%
  Population Tubulin-Different-Phenotype (%): 4% and 2%
  Total Cell Count: 216 and 118
[5]
  Population Apoptotic (%): 89% and 100%
  Population Fragmented Nuclei (%): 19% and 13%
  Population Healthy Nuclei (%): 71% and 79%
  Population Hoechst High Intensity Objects (%): 2%
  Population Membrane Permeable-Phenotype (%): 4% and 5%
  Population Mitochondria Different-Phenotype (%): 3% and 4%
  Population Mitotic Cells (%): 10% and 0%
  Population Normal (%): 97%
  Population Pyknosed Nuclei (%): 8% and 7%
  Population Tubulin-Different-Phenotype (%): 2% and 3%
  Total Cell Count: 334 and 189
[6]
  Population Apoptotic (%): 89% and 100%
  Population Fragmented Nuclei (%): 23% and 21%
  Population Healthy Nuclei (%): 67% and 70%
  Population Hoechst High Intensity Objects (%): 3% and 2%
  Population Membrane Permeable-Phenotype (%): 6% and 7%
  Population Mitochondria Different-Phenotype (%): 3%
  Population Mitotic Cells (%): 10% and 0%
  Population Normal (%): 96% and 97%
  Population Pyknosed Nuclei (%): 9% and 7%
  Population Tubulin-Different-Phenotype (%): 4% and 3%
  Total Cell Count: 302 and 161
